Experimental data: ChEMBL document CHEMBL3526053, “Species-dependent uptake of glycylsarcosine but not oseltamivir in Pichia pastoris expressing the rat, mouse, and human intestinal peptide transporter PEPT1” (Drug Metab Dispos, 2012)

Experiments:
Type in all cases: ADME
[1] = target: T1, Solute carrier family 15 member 1 (Homo sapiens, UniProt P46059); experiment: Drug uptake in Pichia pastoris GS115 expressing human recombinant PEPT1 at 5 uM after 30s by dual-channel liquid scintillation counting analysis in presence of cefazolin relative to control; conditions: 0.5 min
T1 sequence (P46059 whole entry): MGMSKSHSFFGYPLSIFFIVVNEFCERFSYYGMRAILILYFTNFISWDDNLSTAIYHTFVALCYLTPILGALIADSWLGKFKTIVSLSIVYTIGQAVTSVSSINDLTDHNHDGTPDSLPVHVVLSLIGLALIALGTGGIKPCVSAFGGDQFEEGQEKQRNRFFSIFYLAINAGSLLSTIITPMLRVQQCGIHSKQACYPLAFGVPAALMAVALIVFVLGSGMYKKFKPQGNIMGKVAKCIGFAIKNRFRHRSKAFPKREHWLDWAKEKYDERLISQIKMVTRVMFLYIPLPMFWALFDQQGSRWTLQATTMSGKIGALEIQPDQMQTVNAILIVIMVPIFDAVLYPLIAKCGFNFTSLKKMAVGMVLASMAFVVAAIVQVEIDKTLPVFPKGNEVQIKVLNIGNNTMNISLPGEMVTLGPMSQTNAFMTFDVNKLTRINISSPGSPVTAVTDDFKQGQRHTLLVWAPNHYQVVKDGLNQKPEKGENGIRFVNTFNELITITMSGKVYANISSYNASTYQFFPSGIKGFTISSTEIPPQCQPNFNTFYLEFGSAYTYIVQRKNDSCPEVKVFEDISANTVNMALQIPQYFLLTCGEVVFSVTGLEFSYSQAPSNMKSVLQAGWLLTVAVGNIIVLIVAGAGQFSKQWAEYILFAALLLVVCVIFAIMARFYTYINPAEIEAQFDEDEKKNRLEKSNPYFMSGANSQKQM
Summary of the method: (§1)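 [3H]GlySar 5.0 µM final, 30-s uptake at 24°C in 100 mM potassium phosphate pH 6.5, with or without a potential inhibitor at 10 mM. Cells are methanol-induced transformants. Values are vector-subtracted and expressed as percent of buffer control. Mean ± SE (n=3). ANOVA with Dunnett's test.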

[2] = target: T2, Solute carrier family 15 member 1 (Rattus norvegicus, UniProt P51574); experiment: Drug uptake in Pichia pastoris GS115 expressing rat recombinant PEPT1 at 5 uM after 30s by dual-channel liquid scintillation counting analysis in presence of TEA relative to control; conditions: 0.5 min; summary of the method: as §1
T2 sequence (P51574 whole entry): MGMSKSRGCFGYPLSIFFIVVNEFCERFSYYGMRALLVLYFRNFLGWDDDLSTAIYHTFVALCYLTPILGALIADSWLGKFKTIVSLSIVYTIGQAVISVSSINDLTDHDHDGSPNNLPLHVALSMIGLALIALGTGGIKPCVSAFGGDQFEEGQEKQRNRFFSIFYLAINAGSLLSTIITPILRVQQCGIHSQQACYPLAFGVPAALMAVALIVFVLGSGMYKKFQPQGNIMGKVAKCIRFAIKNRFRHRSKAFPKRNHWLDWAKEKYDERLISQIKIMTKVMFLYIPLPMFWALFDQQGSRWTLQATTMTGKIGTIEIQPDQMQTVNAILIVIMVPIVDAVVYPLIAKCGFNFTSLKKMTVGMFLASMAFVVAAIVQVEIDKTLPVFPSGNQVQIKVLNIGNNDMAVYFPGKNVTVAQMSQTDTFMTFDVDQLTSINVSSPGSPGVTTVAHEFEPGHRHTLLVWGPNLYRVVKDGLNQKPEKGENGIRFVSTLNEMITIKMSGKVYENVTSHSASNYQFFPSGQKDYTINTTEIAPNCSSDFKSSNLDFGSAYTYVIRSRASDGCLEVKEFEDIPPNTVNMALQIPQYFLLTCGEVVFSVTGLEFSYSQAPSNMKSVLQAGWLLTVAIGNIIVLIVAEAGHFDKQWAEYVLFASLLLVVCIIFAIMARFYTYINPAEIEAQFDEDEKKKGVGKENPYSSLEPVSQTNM

[3] = target: T3, Solute carrier family 15 member 1 (Mus musculus, UniProt Q9JIP7); experiment: Drug uptake in Pichia pastoris GS115 expressing mouse recombinant PEPT1 at 5 uM after 30s by dual-channel liquid scintillation counting analysis in presence of SITS relative to control; conditions: 0.5 min; summary of the method: as §1
T3 sequence (Q9JIP7 whole entry): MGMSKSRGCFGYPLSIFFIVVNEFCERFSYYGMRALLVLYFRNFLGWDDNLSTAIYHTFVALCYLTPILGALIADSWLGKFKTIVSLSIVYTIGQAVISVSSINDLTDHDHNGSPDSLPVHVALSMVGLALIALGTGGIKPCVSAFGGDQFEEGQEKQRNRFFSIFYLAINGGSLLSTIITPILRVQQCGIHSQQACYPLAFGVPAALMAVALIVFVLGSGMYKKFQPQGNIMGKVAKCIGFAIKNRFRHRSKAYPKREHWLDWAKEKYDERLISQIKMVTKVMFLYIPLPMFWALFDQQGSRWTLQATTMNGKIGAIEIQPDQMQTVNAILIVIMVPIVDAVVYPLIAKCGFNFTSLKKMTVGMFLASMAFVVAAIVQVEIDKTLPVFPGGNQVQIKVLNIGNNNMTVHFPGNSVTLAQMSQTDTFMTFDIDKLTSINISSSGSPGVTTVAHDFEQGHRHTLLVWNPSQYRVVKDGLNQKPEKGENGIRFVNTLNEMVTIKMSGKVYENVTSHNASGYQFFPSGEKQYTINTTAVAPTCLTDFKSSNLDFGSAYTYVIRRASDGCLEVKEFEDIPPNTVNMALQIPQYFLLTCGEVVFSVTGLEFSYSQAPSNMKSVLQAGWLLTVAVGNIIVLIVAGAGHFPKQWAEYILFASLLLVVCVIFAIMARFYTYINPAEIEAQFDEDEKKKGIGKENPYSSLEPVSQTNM

[4] = target: T1, Solute carrier family 15 member 1; experiment: Drug uptake in Pichia pastoris GS115 expressing human recombinant PEPT1 at 5 uM after 30s by dual-channel liquid scintillation counting analysis relative to control; conditions: 0.5 min; summary of the method: as §1
[5] = target: T3, Solute carrier family 15 member 1; experiment: Drug uptake in Pichia pastoris GS115 expressing mouse recombinant PEPT1 at 5 uM after 30s by dual-channel liquid scintillation counting analysis relative to control; conditions: in vivo, 0.5 min; summary of the method: as §1
[6] = target: T1, Solute carrier family 15 member 1; experiment: Drug uptake in Pichia pastoris GS115 expressing human recombinant PEPT1 at 5 uM after 30s by dual-channel liquid scintillation counting analysis in presence of L-histidine relative to control; conditions: 0.5 min; summary of the method: as §1
[7] = target: T1, Solute carrier family 15 member 1; experiment: Drug uptake in Pichia pastoris GS115 expressing human recombinant PEPT1 at 5 uM after 30s by dual-channel liquid scintillation counting analysis in presence of cephradine relative to control; conditions: 0.5 min; summary of the method: as §1
[8] = target: T1, Solute carrier family 15 member 1; experiment: Drug uptake in Pichia pastoris GS115 expressing human recombinant PEPT1 at 5 uM after 30s by dual-channel liquid scintillation counting analysis in presence of glycine relative to control; conditions: 0.5 min; summary of the method: as §1
[9] = target: T2, Solute carrier family 15 member 1; experiment: Drug uptake in Pichia pastoris GS115 expressing rat recombinant PEPT1 at 5 uM after 30s by dual-channel liquid scintillation counting analysis in presence of SITS relative to control; conditions: in vivo, 0.5 min; summary of the method: as §1
[10] = target: T3, Solute carrier family 15 member 1; experiment: Drug uptake in Pichia pastoris GS115 expressing mouse recombinant PEPT1 at 5 uM after 30s by dual-channel liquid scintillation counting analysis in presence of acyclovir relative to control; conditions: 0.5 min; summary of the method: as §1

Drug uptake [1]: 81.1% | Drug uptake [2]: 94.8% | Drug uptake [3]: 86.1% | Drug uptake [4]: 100% | Drug uptake [5]: 100% | Drug uptake [6]: 122% | Drug uptake [7]: 23.2% | Drug uptake [8]: 130% | Drug uptake [9]: 107% | Drug uptake [10]: 99.8%
SMILES: [3H]C(C(=O)O)N(C)C(=O)CN (stereo not given)
